Values after ≈ are worked out from the molar mass of the structure shown.
How the values were obtained:
[1] = target: T1, Geranylgeranyl transferase type I (Homo sapiens, UniProt P49354+P53609); assay: Minimum inhibitory concentration required to inhibit Rap1a processing in PSN-1 cells.; format: functional, cell-based
[2] = target: T2, Protein farnesyltransferase (Homo sapiens, UniProt P49354+P49356); assay: Inhibition of human Farnesyltransferase -catalyzed incorporation of [3H]FPP into recombinant Ras-CVIM.; format: protein-complex assay
Procedure, shortened: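 Human FPTase with [3H]FPP and recombinant Ras-CVIM as the protein substrate. The IC50 is the concentration that halves [3H]farnesyl incorporation into Ras-CVIM.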

[3] = target: T1, Geranylgeranyl transferase type I; assay: Inhibition of human Geranylgeranyl transferase type I incorporation of [3H]GGPP into biotinylated peptide corresponding to the C-terminus of human Ki-Ras.; format: protein-complex assay
Procedure, shortened: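 Human GGPTase-I with [3H]GGPP and a biotinylated peptide matching the human Ki-Ras C-terminus. Enzyme and inhibitor are preincubated for 30 min with 5 mM ATP. The IC50 is the concentration that halves incorporation. A parallel run omits the preincubation.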

[4] = target: T2, Protein farnesyltransferase; assay: Displacement of radiolabeled FTI from Farnesyltransferase in cultured Ha-ras transformed RAT1 cells.; format: cell-based
Homo sapiens = organism: Homo sapiens; assay: Slope between log (IC50) versus log [GGPP] in GGTase-I; format: functional
Procedure, shortened: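 GGPP competition in the human GGPTase-I [3H]GGPP/biotinylated Ki-Ras peptide assay. IC50s are measured at various GGPP concentrations with 5 mM ATP.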

PSN1 [5] = assay: Effective dose required for half-maximal inhibition of prenylation in PSN-1 cells (Ki-Ras); format: functional, cell-based; settings: Homo sapiens
Procedure, shortened: (§1)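 PSN-1 cells are treated with compound. Prenylation of HDJ2, Rap1a and Ki-Ras is scored by scanning immunoblots of whole-cell extracts, and EC50 is the dose giving half-maximal inhibition of prenylation. The ratio is Ki-Ras EC50 over HDJ2 EC50. In one arm a selective GGTI is added at 1 μM.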

PSN1 [6] = assay: Ratio of effective concentration required for protein processing of Ki-Ras to that of HDJ2 in PSN-1 cells; format: functional, Homo sapiens; procedure, shortened: as §1
PSN1 [7] = assay: Effective dose required for half-maximal inhibition of farnesylated protein (HDJ2) in PSN-1 cells; format: functional, cell-based; settings: Homo sapiens; procedure, shortened: as §1
PSN1 [8] = assay: Effective dose required for half-maximal inhibition of geranylgeranylated protein (Rap1a) in PSN-1 cells; format: functional, cell-based; settings: Homo sapiens; procedure, shortened: as §1

SMILES | MIC [1] [µM] | IC50 [2] [nM] | IC50 [3] [nM] | IC50 [4] [nM] | Slope (Homo sapiens) | EC50 (PSN1 [5]) [nM] | Ratio (PSN1 [6]) | EC50 (PSN1 [7]) [nM] | EC50 (PSN1 [8]) [nM]
C=CCc1ccc2cc1CN1CCN(CC1=O)Cc1cncn1Cc1ccc(C#N)c(c1)O2 | 1 (≈ 0.44 µg/mL) | 0.1 | 107 | 0.59 | – | – | – | – | –
CCCc1ccc2cc1CN1CCN(CC1=O)Cc1cncn1Cc1ccc(C#N)c(c1)O2 | 1 (≈ 0.442 µg/mL) | 0.31 | 97 | 0.44 | -0.12 | – | – | – | –
N#Cc1ccc2cc1Oc1ccc(C#Cc3ccccc3)c(c1)CN1CCN(CC1=O)Cc1cncn1C2 | – | 645 | 534 | – | – | – | – | – | –
N#Cc1ccc2cc1Oc1ccc(CCC3CCCCC3)c(c1)CN1CCN(CC1=O)Cc1cncn1C2 | 0.03 (≈ 0.0153 µg/mL) | 1.6 | 1.7 | 5.7 | -0.25 | 1060 | 89 | 12 | 140
N#Cc1ccc2cc1Oc1ccc(Cl)c(c1)CN1CCN(CC1=O)Cc1cncn1C2 | – | < 1 | 450 | 0.3 | – | – | – | – | –
Cc1ccc2cc1CN1CCN(CC1=O)Cc1cncn1Cc1ccc(C#N)c(c1)O2 | – | – | 502 | 0.33 | – | – | – | – | –
N#Cc1ccc2cc1Oc1ccc(Br)c(c1)CN1CCN(CC1=O)Cc1cncn1C2 | 10 (≈ 4.78 µg/mL) | 0.45 | 100 | 1.1 | – | – | – | – | –
CC1(C)OCC(Cc2ccc3cc2CN2CCN(CC2=O)Cc2cncn2Cc2ccc(C#N)c(c2)O3)O1 (stereo not drawn) | < 0.3 | 0.5 | 46 | 0.86 | 0.25 | 1520 | 150 | 10 | 690
COC(=O)c1ccc2cc1CN1CCN(CC1=O)Cc1cncn1Cc1ccc(C#N)c(c1)O2 | 3 (≈ 1.37 µg/mL) | 24 | 420 | 20 | – | – | – | – | –
CC(C)(C)C#Cc1ccc2cc1CN1CCN(CC1=O)Cc1cncn1Cc1ccc(C#N)c(c1)O2 | 1 (≈ 0.48 µg/mL) | 38 | 55 | 10 | 0.32 | – | – | – | –
N#Cc1ccc2cc1Oc1ccc(C#CC3CCCCC3)c(c1)CN1CCN(CC1=O)Cc1cncn1C2 | 0.3 (≈ 0.152 µg/mL) | 364 | 2.4 | 170 | 0.68 | – | – | – | –
N#Cc1ccc2cc1Oc1ccc(CC(O)CO)c(c1)CN1CCN(CC1=O)Cc1cncn1C2 (stereo not drawn) | – | 6.8 | 1050 | 40 | – | – | – | – | –
C#Cc1ccc2cc1CN1CCN(CC1=O)Cc1cncn1Cc1ccc(C#N)c(c1)O2 | 3 (≈ 1.27 µg/mL) | 0.5 | 212 | 1.4 | – | – | – | – | –
CCc1ccc2cc1CN1CCN(CC1=O)Cc1cncn1Cc1ccc(C#N)c(c1)O2 | 1 (≈ 0.428 µg/mL) | 0.66 | 124 | 1.2 | -0.16 | – | – | – | –
N#Cc1ccc2cc1Oc1ccc(F)c(c1)CN1CCN(CC1=O)Cc1cncn1C2 | – | < 1 | 2750 | 1 | – | – | – | – | –
N#Cc1ccc2cc1Oc1ccc(C(=O)NC3C4CC5CC(C4)CC3C5)c(c1)CN1CCN(CC1=O)Cc1cncn1C2 (stereo not drawn) | 0.1 (≈ 0.0577 µg/mL) | 20 | 43 | 30 | 0.28 | – | – | – | –
N#Cc1ccc2cc1Oc1ccc3cccc(c3c1)N1CCN(CC1=O)Cc1cncn1C2 | 10 (≈ 4.35 µg/mL) | – | 301 | 0.29 | -0.44 | > 10000 | >5000 | 2 | > 10000
N#Cc1ccc2cc1Oc1ccc(CC3CC3)c(c1)CN1CCN(CC1=O)Cc1cncn1C2 | 10 (≈ 4.54 µg/mL) | 0.66 | 238 | 2.2 | – | – | – | – | –
N#Cc1ccc2cc1Oc1cccc(c1)CN1CCN(CC1=O)Cc1cncn1C2 | 30 (≈ 12 µg/mL) | 2.2 | 3780 | 3.3 | 0.08 | – | – | – | –
N#Cc1ccc(Cn2cncc2CN2CCN(c3cccc(Cl)c3)C(=O)C2)cc1 [L-778123 FREE BASE] | – | – | – | – | 1.42 | 6300 | – | 92 | 6760
CC(C)(C)CCc1ccc2cc1CN1CCN(CC1=O)Cc1cncn1Cc1ccc(C#N)c(c1)O2 | 0.1 (≈ 0.0484 µg/mL) | 19 | 2.1 | 28 | 0.48 | – | – | – | –

Reference: ChEMBL document CHEMBL1148268, “Macrocyclic piperazinones as potent dual inhibitors of farnesyltransferase and geranylgeranyltransferase-I” (Bioorg Med Chem Lett, 2004)
